Here are results for 18 molecules from ChEMBL document CHEMBL1255292, “New active drugs against liver stages of Plasmodium predicted by molecular topology” (Antimicrob Agents Chemother, 2008).

Where only a bound is given, the exact number is not on record here.

Data set [1] is described as follows: Cytotoxicity against Hepatocyte cells assessed as cell viability by MTT assay. In kind it is cell-based. Conditions: hepatocytes; read-out: TC50 (the source's name). In outline: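 MTT assay in mouse hepatocyte cultures prepared as for infection. Drugs at eight concentrations from 6.4 x 10–3 to 100 µM, triplicate wells. MTT 0.5 mg/ml (final) added for 4 h at 37°C, cells taken up in ethanol/DMSO 50/50, absorbance 550 nm with 620 nm reference. Viability expressed as percent of drug-free controls; TC50 by linear regression.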

For another data set, the system named is Plasmodium yoelii yoelii. Kind of data set: Antimicrobial activity against Plasmodium yoelii 265 liver infected in mammalian hepatocytes after 48 hrs. In kind it is functional, organism-based. To be noted: Plasmodium yoelii, 265, Hepatocyte.
A short description of data set [2]: Selectivity index, ratio of TC50 for hepatocytes to IC50 for Plasmodium yoelii. On the set-up: species or system Hepatocyte. The procedure, abridged: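 SI calculated as hepatocyte TC50 (MTT, mouse hepatocytes) divided by liver-stage IC50 against P. yoelii yoelii, both measured in this work.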
Another data set concerns Plasmodium falciparum. Nature of the data set: Antimicrobial activity against Plasmodium falciparum NF54 schizonts in mammalian hepatocytes after 96 hrs. In kind it is functional, organism-based. Conditions: NF54, Hepatocyte. The procedure, abridged:
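Primary hepatocytes isolated by collagenase perfusion, 10^5 cells per chamber-slide well, held 24 h at 37°C, 4% CO2, then infected with 9 x 10^4 NF54 sporozoites dissected from salivary glands of infected Anopheles stephensi. Drugs added at infection to duplicate cultures, seven concentrations from 1 x 10^-6 to 30 µM, renewed daily. Methanol-fixed; HSPi72 serum with FITC anti-mouse IgG; schizonts counted; IC50 by linear regression.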

The term IC50 denotes the midpoint of a concentration-inhibition curve. Low values mean greater potency, high ones weaker potency.

`CC(C)(C)NC(=O)[C@@H]1CN(Cc2cccnc2)CCN1C[C@@H](O)C[C@@H](Cc1ccccc1)C(=O)N[C@H]1c2ccccc2C[C@H]1O`: the CC50 in data set [1] was 8.77 µM. For the same molecule, in the data set with Plasmodium yoelii yoelii, the midpoint of inhibition, the IC50, lay at 5000 nM.

For `O=C1C(O)=C([C@H]2CC[C@H](c3ccc(Cl)cc3)CC2)C(=O)c2ccccc21` [ATOVAQUONE], the CC50 in data set [1] came to 16.5 µM. Moreover, the “Selectivity Index” value in data set [2] turned out to be 289. Half-maximal inhibition in the data set on Plasmodium yoelii yoelii (IC50) was put at 57 nM.

Consider `CC(C)Nc1cccnc1N1CCN(C(=O)c2cc3cc(NS(C)(=O)=O)ccc3[nH]2)CC1` [DELAVIRDINE], for which, in data set [1], the CC50 was above 100 µM. Besides, the “Selectivity Index” value in data set [2] is listed as above 118000. Further, in the data set on Plasmodium yoelii yoelii, 0.846 nM corresponded to half-maximal inhibition (IC50).

With `CC(CCc1ccc(O)cc1)NCCc1ccc(O)c(O)c1` (stereo unspecified) [DOBUTAMINE], the CC50 in data set [1] was above 100 µM. Besides, the “Selectivity Index” value in data set [2] is recorded as above 27000. This molecule also showed an IC50 in the data set with Plasmodium yoelii yoelii of 3.7 nM.

For `CC[C@H](C)[C@H](NC(=O)[C@H]([C@@H](C)CC)N(C)C(C)=O)C(=O)N[C@H](C(=O)N[C@@H](CC(C)C)C(=O)[C@@]1(C)CO1)[C@@H](C)O` [EPOXOMYCIN], in data set [1], the CC50 worked out at 47.3 µM. In data set [2], the “Selectivity Index” value turned out to be 11.97. In addition, the IC50 with Plasmodium yoelii yoelii was found to be 3950 nM.

As to `COC(=O)Nc1nc2cc(Sc3ccccc3)ccc2[nH]1` [FENBENDAZOLE], the CC50 in data set [1] was above 100 µM. In addition, the “Selectivity Index” value in data set [2] was above 3.33. Moreover, in the data set on Plasmodium yoelii yoelii, the IC50 is 30000 nM.

On to `C=CC(C)(C)c1cc(/C=C/C(=O)c2ccc(O)cc2)c(OC)cc1O` [LICOAGROCHACONE A], for which, in data set [1], the CC50 was determined as 63.4 µM. For the same molecule, the “Selectivity Index” value in data set [2] was found to be 68300. Moreover, the IC50 in the data set with Plasmodium yoelii yoelii was 0.927 nM.

With `COCC(=O)O[C@]1(CCN(C)CCCc2nc3ccccc3[nH]2)CCc2cc(F)ccc2[C@@H]1C(C)C` [MIBEFRADIL], the CC50 in data set [1] worked out at 67.9 µM. Also, in data set [2], the “Selectivity Index” value is given as 77000. This molecule yielded an IC50 in the data set on Plasmodium yoelii yoelii of 0.873 nM.

As to `Clc1ccc(COC(Cn2ccnc2)c2ccc(Cl)cc2Cl)c(Cl)c1` (stereo unspecified) [MICONAZOLE], the CC50 in data set [1] came to 70.4 µM. In addition, in data set [2], the “Selectivity Index” value is recorded as 34700. In the data set on Plasmodium yoelii yoelii, the half-inhibitory concentration (IC50) was 2.03 nM.

In the case of `CC[C@@]1([C@@H]2O[C@@H]([C@H]3O[C@@](O)(CO)[C@H](C)C[C@@H]3C)C[C@@H]2C)CC[C@H]([C@]2(C)CC[C@]3(C[C@H](O)[C@@H](C)[C@@H]([C@@H](C)[C@@H](OC)[C@H](C)C(=O)O)O3)O2)O1` [MONENSIN], the CC50 in data set [1] is above 32 µM. The concentration for half-maximal inhibition (IC50) was below 1 pM in the data set on Plasmodium falciparum and below 0.001 nM with Plasmodium yoelii yoelii. In data set [2], the “Selectivity Index” value is on record as above 32000000.

As to `CO[C@@H]1C[C@@H](C[C@H]2CC[C@H](C)[C@H]([C@@H](C)C(=O)O)O2)O[C@]2(O[C@](C)([C@H]3CC[C@@](C)([C@@H]4O[C@@H]([C@H]5O[C@@](O)(CO)[C@H](C)C[C@@H]5C)C[C@@H]4C)O3)C[C@H]2C)[C@@H]1C` [NIGERICIN], the CC50 in data set [1] was 13.2 µM. The IC50 in the data set with Plasmodium falciparum is below 1 pM; in the data set on Plasmodium yoelii yoelii it was below 0.001 nM. In addition, the “Selectivity Index” value in data set [2] is on record as above 13200000.

Turning to `CC(Cc1ccc(O)c(O)c1)C(C)Cc1ccc(O)c(O)c1` (stereo unspecified) [NORDIHYDROGUAIARETIC ACID], the CC50 in data set [1] is above 100 µM. The “Selectivity Index” value in data set [2] is given as above 3.33. This molecule gave a half-maximal inhibitory concentration (IC50) in the data set with Plasmodium yoelii yoelii of 30000 nM.

In the case of `COc1cc(NC(C)CCCN)c2ncccc2c1` (stereo unspecified) [PRIMAQUINE], the CC50 in data set [1] worked out at 12.5 µM.

With `CCN(CC)CCCC(C)Nc1c2ccc(Cl)cc2nc2ccc(OC)cc12` (stereo unspecified) [QUINACRINE], the CC50 in data set [1] is above 11.6 µM. In addition, the “Selectivity Index” value in data set [2] is above 0.38. In the data set with Plasmodium yoelii yoelii, this molecule returned an IC50 of 30000 nM.

As for `CC(N)C12CC3CC(CC(C3)C1)C2` (stereo unspecified) [RIMANTADINE], in data set [1], the CC50 was above 100 µM. Further, the “Selectivity Index” value in data set [2] is listed as above 3.33. The same molecule came in with a half-maximal inhibitory concentration (IC50) with Plasmodium yoelii yoelii of 35.6 nM.

Consider `CC(C)c1nc(CN(C)C(=O)N[C@H](C(=O)N[C@@H](Cc2ccccc2)C[C@H](O)[C@H](Cc2ccccc2)NC(=O)OCc2cncs2)C(C)C)cs1` [RITONAVIR], for which half-maximal inhibition with Plasmodium yoelii yoelii (IC50) was put at 34.2 nM. In other words, the double-digit nanomolar range.

Take `CCOC(=O)NC(=S)Nc1ccccc1NC(=S)NC(=O)OCC` [THIOPHANATE]: the CC50 in data set [1] was above 100 µM. For the same molecule, in data set [2], the “Selectivity Index” value is reported as above 3.33. Moreover, the IC50 in the data set on Plasmodium yoelii yoelii stood at 30000 nM.

`CC[C@]1(O)C[C@@H]2CN(CCc3c([nH]c4ccccc34)[C@@](C(=O)OC)(c3cc4c(cc3OC)N(C)[C@H]3[C@@](O)(C(=O)OC)[C@H](OC(C)=O)[C@]5(CC)C=CCN6CC[C@]43[C@@H]65)C2)C1` [VINBLASTINE]: the CC50 in data set [1] came out at 54.5 µM. For the same molecule, the “Selectivity Index” value in data set [2] amounted to 6.85. In the data set with Plasmodium yoelii yoelii, the IC50 turned out to be 7950 nM.
